Reference: article PMC6218015 (ACS Chemical Biology, 2017)

How the values were obtained:
GST-ATAD2 BD = molecular target: T1, GST-ATAD2 BD (Homo sapiens, UniProt Q6PL18); assay: Microscale thermophoresis; assay type: binding; settings: MST
T1 sequence (Q6PL18 981-1108): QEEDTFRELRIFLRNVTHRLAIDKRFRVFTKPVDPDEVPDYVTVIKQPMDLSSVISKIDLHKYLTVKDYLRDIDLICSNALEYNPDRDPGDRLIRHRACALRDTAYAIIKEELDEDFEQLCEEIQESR
Procedure, shortened: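 Fluorescence-labeled GST-ATAD2 incubated with vehicle or increasing test compound concentrations. Thermophoresis traces recorded in real time. Averaged steady-state MST signals plotted against dose and fitted to a 1:1 binding model to derive KD.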

ATAD2 = molecular target: T2, ATAD2 (Homo sapiens, UniProt Q6PL18); assay: BROMOscan; assay type: binding
T2 sequence (Q6PL18 981-1108 limits assumed): T1 sequence (Q6PL18 981-1108)

panel of 354 kinases = assay: Kinase panel overall; assay type: biochemical, human
[1] = molecular target: T3, FLAG tagged ATAD2 (342 - 1390) (Homo sapiens, UniProt Q6PL18); assay: AlphaScreen, ATAD2 construct including the ATPase domain; assay type: binding; settings: larger ATAD2 construct including the ATPase domain
T3 sequence (Q6PL18 342-1390): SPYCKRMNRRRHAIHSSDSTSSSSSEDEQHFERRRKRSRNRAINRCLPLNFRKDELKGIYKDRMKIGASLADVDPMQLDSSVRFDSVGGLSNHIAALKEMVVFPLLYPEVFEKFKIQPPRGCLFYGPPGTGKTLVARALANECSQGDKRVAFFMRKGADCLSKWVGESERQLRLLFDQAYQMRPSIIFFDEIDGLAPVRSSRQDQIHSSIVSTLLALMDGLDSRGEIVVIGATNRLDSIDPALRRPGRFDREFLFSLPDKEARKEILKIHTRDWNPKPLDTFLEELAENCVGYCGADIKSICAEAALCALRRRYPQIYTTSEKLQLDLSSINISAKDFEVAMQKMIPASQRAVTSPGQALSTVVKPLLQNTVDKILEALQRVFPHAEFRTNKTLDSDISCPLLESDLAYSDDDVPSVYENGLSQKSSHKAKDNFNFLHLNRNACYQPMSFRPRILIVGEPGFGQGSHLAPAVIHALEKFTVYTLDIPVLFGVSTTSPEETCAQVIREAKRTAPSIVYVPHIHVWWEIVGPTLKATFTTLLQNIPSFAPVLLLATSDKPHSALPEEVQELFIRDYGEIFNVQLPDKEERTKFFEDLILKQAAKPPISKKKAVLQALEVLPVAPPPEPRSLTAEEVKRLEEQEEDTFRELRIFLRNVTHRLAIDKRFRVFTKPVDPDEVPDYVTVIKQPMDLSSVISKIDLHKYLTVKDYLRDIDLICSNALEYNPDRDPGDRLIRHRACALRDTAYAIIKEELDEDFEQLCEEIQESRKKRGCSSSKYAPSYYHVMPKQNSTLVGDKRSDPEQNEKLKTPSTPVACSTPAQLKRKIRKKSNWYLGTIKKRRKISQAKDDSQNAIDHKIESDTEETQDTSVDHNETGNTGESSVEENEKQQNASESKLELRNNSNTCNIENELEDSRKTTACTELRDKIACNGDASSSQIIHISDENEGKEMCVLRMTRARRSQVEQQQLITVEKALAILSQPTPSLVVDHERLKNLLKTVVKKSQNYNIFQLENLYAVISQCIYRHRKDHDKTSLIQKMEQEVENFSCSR
Procedure, shortened: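 Binding competition between ATAD2 and an acetylated histone H4 peptide, read by AlphaScreen over increasing test compound concentrations. Signals were normalized, plotted against dose and fitted to a four-parameter logistic equation to give potency.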

tag-free ATAD2 = molecular target: T4, tag-free ATAD2 (Homo sapiens, UniProt Q6PL18); assay: Native mass spectrometry; assay type: binding; settings: 10 μM ATAD2 BD, 5 μM compound
T4 sequence (Q6PL18 981-1108): T1 sequence (Q6PL18 981-1108)

[2] = tested on: other members of the BD family; assay: TSA bromodomain selectivity panel; assay type: binding; settings: 10 μM
Procedure, shortened: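 Thermal shift assay across the bromodomain family. Melting curves of each bromodomain were acquired with 10 μM test compound or with vehicle. Compound effects were taken from the melting-curve comparison and mapped onto the bromodomain phylogenetic tree.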

Permeability = assay type: in vitro ADME; settings: Caco-2 assay
His-ATAD2 BD = molecular target: T5, His-ATAD2 BD (Homo sapiens, UniProt Q6PL18); assay: AlphaScreen binding competition assay, tetra-acetylated H4 peptide
T5 sequence (Q6PL18 981-1108): T1 sequence (Q6PL18 981-1108)
Procedure, shortened: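 Competition for binding of acetylated histone H4 N-terminal peptides to the ATAD2 bromodomain, titrated with increasing test compound. TR-FRET read-out for mono- and tetra-acetylated peptides; AlphaScreen read-out for the tetra-acetylated peptide. Normalized signals plotted against compound dose and fitted to a four-parameter logistic equation to obtain IC50.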

[3] = tested on: HMEC nontransformed mammary epithelial cells; assay: Growth inhibition of nontransformed cells; assay type: cell-based; settings: HMEC vs MCF7 and MDA-MB-231
[4] = molecular target: T6, GFP-tagged full-length wild type ATAD2 in MCF7 cells (Homo sapiens, UniProt Q6PL18); assay: Fluorescence recovery after photobleaching; assay type: cell-based
T6 sequence (Q6PL18 1-1390): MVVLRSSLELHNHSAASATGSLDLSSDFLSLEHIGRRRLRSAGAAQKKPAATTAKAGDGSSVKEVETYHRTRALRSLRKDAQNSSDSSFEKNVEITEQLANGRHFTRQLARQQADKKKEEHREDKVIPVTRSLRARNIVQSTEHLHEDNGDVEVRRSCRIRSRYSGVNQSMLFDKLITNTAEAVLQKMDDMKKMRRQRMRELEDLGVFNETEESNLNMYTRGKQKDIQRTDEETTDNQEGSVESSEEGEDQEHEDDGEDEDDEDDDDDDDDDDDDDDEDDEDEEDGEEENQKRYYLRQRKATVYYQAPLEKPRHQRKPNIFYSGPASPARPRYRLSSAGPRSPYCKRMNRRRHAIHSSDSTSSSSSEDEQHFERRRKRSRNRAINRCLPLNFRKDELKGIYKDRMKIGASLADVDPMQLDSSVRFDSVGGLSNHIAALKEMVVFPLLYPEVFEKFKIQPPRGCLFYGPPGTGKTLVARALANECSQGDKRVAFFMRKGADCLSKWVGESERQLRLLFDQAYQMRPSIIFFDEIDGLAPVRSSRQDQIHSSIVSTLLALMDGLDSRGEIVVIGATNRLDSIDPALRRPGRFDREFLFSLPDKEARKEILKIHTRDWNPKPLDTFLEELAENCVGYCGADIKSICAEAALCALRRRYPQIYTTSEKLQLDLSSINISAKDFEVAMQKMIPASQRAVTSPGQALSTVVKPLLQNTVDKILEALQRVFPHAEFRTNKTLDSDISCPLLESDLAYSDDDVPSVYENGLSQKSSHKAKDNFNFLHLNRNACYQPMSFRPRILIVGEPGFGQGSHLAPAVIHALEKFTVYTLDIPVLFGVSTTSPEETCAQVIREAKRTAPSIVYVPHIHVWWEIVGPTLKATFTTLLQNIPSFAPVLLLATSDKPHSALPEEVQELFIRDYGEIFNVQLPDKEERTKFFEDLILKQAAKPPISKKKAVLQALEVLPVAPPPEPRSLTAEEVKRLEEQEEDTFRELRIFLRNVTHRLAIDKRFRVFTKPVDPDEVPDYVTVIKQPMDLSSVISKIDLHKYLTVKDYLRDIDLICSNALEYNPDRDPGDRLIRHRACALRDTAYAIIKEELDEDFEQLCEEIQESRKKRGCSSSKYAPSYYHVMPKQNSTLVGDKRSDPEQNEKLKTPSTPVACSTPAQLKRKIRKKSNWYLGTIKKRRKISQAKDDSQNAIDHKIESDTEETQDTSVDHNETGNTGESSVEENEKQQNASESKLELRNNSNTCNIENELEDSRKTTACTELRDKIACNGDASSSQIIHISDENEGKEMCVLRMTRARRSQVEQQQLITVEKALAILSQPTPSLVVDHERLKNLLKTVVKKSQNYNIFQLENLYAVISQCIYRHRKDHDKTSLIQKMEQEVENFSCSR
Procedure, shortened: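 MCF7 cells transfected with GFP-tagged full-length wild-type ATAD2; BD-mutant and ATPase-mutant constructs run as comparators. Cells treated with 1 μM test compound for 1 h, then a defined area photobleached. Half fluorescence recovery time measured in the bleached area from at least 15 cells per group, reported as mean with standard error of the mean.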

untagged ATAD2 BD = molecular target: T7, untagged ATAD2 BD (Homo sapiens, UniProt Q6PL18); assay: Size exclusion chromatography; assay type: binding; settings: molar ratio 1:1
T7 sequence (Q6PL18 981-1108): T1 sequence (Q6PL18 981-1108)

[5] = tested on: ATAD2 target genes in MCF7 cells; assay: Gene expression study with quantitative PCR; assay type: cell-based; settings: MCF7, 24 h, up to 6.67 µM

- Kd (GST-ATAD2 BD): 85 nM
- Kd (ATAD2): 115 nM
- inhibitory activity in kinase panel (panel of 354 kinases): no inhibitory activity
- permeability (Permeability): moderate permeability
- IC50 (His-ATAD2 BD): 157 nM
- concentration of maximal on-target cellular activity ([4]; FRAP, MCF7): 1 µM
- Recovery t1/2 ([4]; MCF7 cells, 1 μM for 1 h, mean ± SEM): 6.3 ± 1.2 s
SMILES: COc1cc(Cl)c(C(=O)N[C@@H](CN[C@H]2CC[C@@H](N)CC2)Cc2ccc(C#N)cc2)cc1-c1ccc(CN[C@H](C)c2ccc(C)cc2)o1 [BAY-850]
- inhibition of tetra-acetylated H4 peptide binding [1]: inhibited tetra-acetylated H4 peptide binding
- binding to ATAD2 by native MS (tag-free ATAD2): one BAY-850 molecule binds to an ATAD2 dimer
- effect on thermal stability of other BD family members [2]: not observed for other members of the BD family
- growth inhibition of nontransformed vs cancer cells [3]: similarly active on the nontransformed and cancer cells
- ATAD2 dimerisation in SEC elution profile (untagged ATAD2 BD): compound-induced shift from the ATAD2-monomer to ATAD2-dimer form
- expression of ATAD2 target genes [5]: did not affect the expression
